Source: PubChem BioAssay (several laboratories)
Sampled rows, rich in hits. Any-hit rate of the full collection: about 1.7%.
Runt-SMMHC FRET – inhibitors of RUNX1 Runt–CBFb-SMMHC binding, primary screen, biochemical, FRET, Cerulean-Runt, Venus-CBFb-SMMHC, uHTS; Runt-related transcription factor 1 (Homo sapiens) + Core-binding factor subunit beta …; Cerulean-Runt/Venus-CBFb-SMMHC FRET ratio 530/480, 1 h; inhibition, % at 20 µM; 220,000 compounds, 0.74% hits; AID 1434, 2008;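 active means mean inhibition across duplicate retests at 20 µM reaching about 50%, limit read from the data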;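 further: 0% = DMSO wells and 100% = wells with excess untagged CBFb-SMMHC; inhibitors lower the FRET ratio by blocking Runt binding to CBFb-SMMHC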
RanGTP-Impb inh – inhibitors of RanGTP-importin-beta interaction, primary screen, biochemical, FRET, CFP-Ran, YFP-importin-beta, homogeneous. cell-free CFP-Ran/YFP-importin-beta FRET ratio. AID 2216, 2009. Ran GTPase (GTP-bound) - importin-beta complex. 300,000 compounds, 1.1% hits. inhibition, % (test concentration not listed);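 active means more than half of the replicate wells show a fall in the fluorescence ratio signal beyond about 16%, limit read from the data, passing the limit was not always enough; inconclusive means exactly half of the replicate wells pass the set limit; inactive means fewer than half of replicates pass the limit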;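 further: 0% = DMSO wells and 100% = Ran loaded with GDP instead of GTP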
Runt-CBFb FRET – inhibitors of RUNX1 Runt–CBFb binding, primary screen, biochemical, FRET, Cerulean-Runt, Venus-CBFb, uHTS. 220,000 compounds, 0.46% hits. Cerulean-Runt/Venus-CBFb FRET ratio 530/480, 1 h. inhibition, % at 20 µM. AID 1496, 2009;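 active means inhibition over about 50% at 20 µM in the single-dose screen, limit read from the data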;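 further: 0% = DMSO wells and 100% = excess unlabeled CBFb competitor control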
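System: Cerulean-labeled Runt domain protein | Quantity: 100 nM of each labeled protein | Schedule: 1 h compound exposure, room temperature | Detection: Fluorescence energy transfer, 422 nm excitation, 530/480 nm emission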
Hck Nef HTS – inhibitors of Nef-activated human Hck kinase, primary screen, biochemical, Z-Lyte FRET, 384-well, Hck-YEEI | inhibition, % at 20 µM | 220,000 compounds, 0.68% hits | Tyrosine-protein kinase HCK (Homo sapiens), P08631 | Recombinant Hck-YEEI plus Nef, Z-Lyte FRET kinase assay;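 active means Hck-Nef kinase inhibition above about 50%, limit read from the data; inactive means inhibition below that limit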;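 further: 0% = DMSO with Hck plus Nef and 100% = Hck alone without Nef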
Target sequence (P08631 whole entry, looked up): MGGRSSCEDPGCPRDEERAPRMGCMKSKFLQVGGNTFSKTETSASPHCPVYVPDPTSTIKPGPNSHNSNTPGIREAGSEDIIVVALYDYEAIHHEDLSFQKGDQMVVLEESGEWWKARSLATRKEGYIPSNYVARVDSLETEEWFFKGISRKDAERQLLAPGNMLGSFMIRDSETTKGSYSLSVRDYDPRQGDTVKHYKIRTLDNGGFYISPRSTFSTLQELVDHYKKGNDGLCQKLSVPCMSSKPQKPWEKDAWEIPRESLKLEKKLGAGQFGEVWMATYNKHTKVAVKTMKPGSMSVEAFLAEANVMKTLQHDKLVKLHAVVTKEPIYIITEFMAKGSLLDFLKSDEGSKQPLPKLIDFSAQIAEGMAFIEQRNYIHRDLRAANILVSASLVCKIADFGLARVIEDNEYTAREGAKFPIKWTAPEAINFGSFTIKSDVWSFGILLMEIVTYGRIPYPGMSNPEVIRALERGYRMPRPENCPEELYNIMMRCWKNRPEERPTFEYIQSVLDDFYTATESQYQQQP
Numbers without * were called inactive; ? = inconclusive; . = no result given; + = active, no number.

SMILES	Runt-SMMHC FRET	RanGTP-Impb inh	Runt-CBFb FRET	Hck Nef HTS
O=C1C2C(C(=O)N1c1ccccc1)N1CCCN1C2c1ccccc1 (centres undefined)	2.7	?	-1.6	-5.5
CCn1c(=N)c(S(=O)(=O)c2ccccc2)cc2c(=O)n3ccccc3nc21	90.5*	169.8*	20.6	18.4
CC(C)CCNC(=O)CCc1nnc2n(CCCOC(C)C)c(=O)c3ccccc3n12	.	-2.3	.	.
COC(=O)C1=C(C)N=C2SC(C#N)=C(N)N2C1c1cc(OC)c(OC)c(OC)c1 (centres undefined)	17.0	13.4	-0.9	-1.3
CCN(CC)c1ccc(/C=N/NC(=O)c2cccc(S(=O)(=O)Nc3ccccc3OC)c2)c(O)c1	81.1*	7.6	-31.9	-9.6
Cc1ccccc1C(=O)NC(=S)Nc1sc2c(c1C#N)CCCC2	15.0	6.6	25.4	3.4
CCOC(=O)Cn1cc(C#N)c2cccc(CC)c21	3.4	4.7	-2.8	6.7
COc1cc(C2C(C#N)=C(N)Oc3cc4c(cc32)OCO4)cc(OC)c1OC (centres undefined)	5.2	4.6	7.8	15.2
O=C(O)c1cccc(CSc2n[nH]c(-c3ccc(Cl)cc3Cl)n2)c1	-0.1	-0.8	-2.9	3.5
CCn1c(=O)cc(OCC(=O)N2CCN(c3cccc(C(F)(F)F)c3)CC2)c2ccccc21	-5.8	30.0*	-5.1	0.1
CCN(CC)c1ccc2cc(S(=O)(=O)c3ccc(C)cc3)c(=O)oc2c1	79.2*	137.0*	3.5	19.8
N#Cc1ccc(Oc2cnccn2)cc1	.	26.7*	.	.
COc1ccc(N2C3=C(C(=O)CC(C)(C)C3)C(c3cnn(C)c3)C3=C2CC(C)(C)CC3=O)cc1	82.5*	57.0*	106.8*	55.4*
CC1C(=O)N2CCCc3cc(NC(=O)C(=O)NCc4cccnc4)cc1c32 (centres undefined)	.	5.6	.	.
Cc1ccc2nc3c(cc2c1)c(C)nn3-c1ccccc1	.	61.1*	.	.
Cc1ccc2cc(C#N)c(NCCCNC(=O)C3CCCO3)nc2c1 (centres undefined)	42.6	5.8	13.5	20.8
C=CCn1c(=N)c(C(=O)NCCCOC)cc2c(=O)n3ccccc3nc21	81.6*	174.6*	8.7	+
COc1ccccc1NS(=O)(=O)c1cc(NC(=O)c2cccs2)ccc1N1CCCCC1	-3.4	3.8	-1.7	3.3
O=C(CSc1nc2ccccc2c2nc3ccccc3n12)NCc1ccco1	-2.5	6.0	-0.8	81.6*
CCN(CC)CCN1C(=O)C(O)=C(C(=O)c2ccco2)C1c1ccccn1 (centres undefined)	9.7	59.4*	8.8	-0.2
Cc1ccc(S(=O)(=O)Nc2ccccc2C(=O)Nc2nc(-c3ccc(F)cc3)cs2)cc1	-15.3	0.5	-4.9	4.7
CCOc1ccc(NC(=S)NNC(=S)Nc2cccc(C(F)(F)F)c2)cc1	6.7	22.0*	18.9	2.1
CCC(C(=O)OCC(=O)N(CCOC)c1c(N)n(Cc2ccccc2)c(=O)[nH]c1=O)c1ccccc1 (centres undefined)	.	-0.4	.	.
COc1ccc(CCn2c(SCC(=O)Nc3cc(C)on3)nc3ccccc3c2=O)cc1OC	5.5	-1.1	2.0	7.9
CNC(=O)c1cc2c(=O)n3cc(C)ccc3nc2n(Cc2ccco2)c1=N	41.9	.	88.1*	.
SMILES	Runt-SMMHC FRET	RanGTP-Impb inh	Runt-CBFb FRET	Hck Nef HTS
O=C(O)C1CSC(c2ccco2)N1 (centres undefined)	-5.0	3.4	1.6	10.2
Cc1c(C(=O)NCCN(C)C)oc2ccc(S(=O)(=O)N3CCC4(CC3)OCCO4)cc12	.	22.5*	.	.
CCc1nccn1S(=O)(=O)c1ccccc1[N+](=O)[O-]	.	-11.1	.	.
Cc1cccc(N2NC(=O)/C(=C/c3ccc(-c4ccc(Cl)c(C(=O)O)c4)o3)C2=O)c1	7.2	3.2	11.4	39.2
COc1cccc(-c2nc(-c3ccc4c(c3)-c3ccccc3S4(=O)=O)c(-c3ccccc3)[nH]2)c1OC	.	15.5*	-11.3	-9.6
O=C(NNC(=O)c1ccccc1C(=O)O)c1ccc(S(=O)(=O)N2CCCCC2)cc1	.	2.9	.	.
COc1cccc(-n2cc(CNCc3cn(C)nc3-c3ccccc3F)cn2)c1	-2.0	64.0*	-0.1	-6.1
CCOc1ccc(-n2c3nc4ccccc4nc3c3c(=O)n(Cc4ccco4)cnc32)cc1	.	.	.	-1.6
CCCCn1c(N)c(N(CCOC)C(=O)c2c(-c3ccccc3)noc2C)c(=O)[nH]c1=O	.	4.2	.	.
COc1cc([N+](=O)[O-])ccc1N/C=C/C(=O)c1cccs1	-6.4	26.5*	-48.3	2.7
O=C(NC(=S)Nc1cccc2ncccc12)c1ccco1	0.3	5.1	6.1	1.9
CC(=O)Nc1cccc(NC(=O)c2cc(-c3cccnc3)nc3ccc(Br)cc23)c1	-11.5	3.5	-0.1	1.5
COc1cc2c(cc1OC)CN(CC(O)c1ccccc1)CC2 (centres undefined)	.	26.9*	.	.
Cc1nnc(Sc2c(N)n(C)c(=O)[nH]c2=O)s1	5.3	18.9*	-1.2	0.3
N#Cc1nc(/C=C/c2ccccc2)oc1NCCCN1CCOCC1	31.9	3.9	14.1	53.9*
Cc1occc1-c1nnc(SCC(=O)N(C)c2ccccc2)n1C	.	26.3*	.	.
CCc1cc2c(=O)nc3n(c2s1)Cc1ccccc1/C3=C(/O)c1ccccc1Cl	57.2*	-60.7	-46.4	0.8
COC(=O)C1=CNC=C(C(=O)OC)C1c1ccc(Cl)cc1	82.6*	3.7	38.3	32.0
CCn1nc(NC(=O)c2ccco2)c2cc3cc(C)ccc3nc21	84.0*	54.4*	39.4	-10.2
COc1ccc(-c2oc3ncn(CCN4CCOCC4)c(=N)c3c2-c2ccc(OC)cc2)cc1	1.7	-0.4	-1.5	19.6
O=C(O)c1cccc(N/N=C/c2cccnc2)c1	2.1	34.3*	-1.7	19.2
CCCn1c2ccccc2c2cnn(CC(=O)NCCN(C)C)c(=O)c21	.	19.6*	.	.
Cc1ccc2cc3c(NC(=O)c4ccco4)nn(C)c3nc2c1	26.6	23.2*	17.2	16.3
Fc1ccc(N/N=C/c2ccncc2)c(F)c1	-1.5	-2.5	0.4	0.2
CCNC(=O)/C(C#N)=C/c1c(N(Cc2ccccc2)Cc2ccccc2)nc2ccccn2c1=O	22.3	3.7	8.3	2.8
CC(NC(=O)C1CC1)c1ccc(-c2ccccc2)cc1 (centres undefined)	.	-0.8	.	.
